Laboratory results as given in PMC11881275 (Malaria Journal, 2025).
Entries after “also recorded” stand apart in the source; their conditions may differ.

Assays:
P. falciparum W2 clone = test: In vitro antimalarial activity via the SYBR Green I assay; assay type: cell-based, Plasmodium falciparum
Outline: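 Sorbitol-synchronized parasites in human O+ erythrocytes (0.5% parasitaemia, 2% haematocrit) received twofold dilutions of test compound, 1.56–200 µM final, in triplicate; artemisinin 170 nM was the control. Incubation was 72 h at 37 °C under 5% CO2/5% O2/90% N2. Cells were lysed in Tris/EDTA/saponin/Triton buffer with SYBR Green I, 30 min at 24 °C in the dark; ex 485/em 590 nm, uninfected-RBC blank subtracted. SI = HepG2 CC50 (MTT, 72 h) ÷ IC50.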

[1] = in silico predictions ref 77; cited from earlier work
[2] = Cytotoxic activity via the MTT method; assay type: cell-based, human; details: human, HepG2 cells
[3] = tested on: P. falciparum NF54 gametocytes (stages IV, V); test: Exflagellation-blocking bioassay; assay type: cell-based, Plasmodium falciparum; details: 1 µM; ≥ 75% high, 25 to 75% average, below 25% inactive
Outline: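 Stage IV–V gametocytes were first checked for exflagellation (≥30 exflagellating microgametocytes per 1000 RBC). They were then exposed for 48 h to test compound at 1 µM in triplicate, with DMSO ≤0.5% and DHA 1 µM as controls. Exflagellation was induced in ookinete medium containing xanthurenic acid, 20 min at 24 °C, and counted by microscopy at 1000×. Inhibition ≥75% was classed active.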

[4] = tested on: human hepatocellular carcinoma cell line (HepG2); test: Cytotoxic activity via the MTT method; assay type: cell-based; details: highest concentration tested 500 µM

Compound	SI (selectivity index) (P. falciparum W2 clone; CC50 HepG2 divided by IC50 W2)	IC50 (P. falciparum W2 clone; Plasmodium falciparum, W2, 72 h, read-out: IC50 W2)	Plasma protein binding [1]	CC50 at 72 h [2]	viability at 72 h, 500 µM [2]	Potential to block malaria transmission (classification) [3]	Cytotoxicity to HepG2 cells (in words) [4]
C[C@@H]1CC[C@H]2[C@@H](C)C(=O)O[C@@H]3O[C@@]4(C)CC[C@@H]1[C@]32OO4 [Artemisinin]	≥ 23,809	0.021 ± 0.004 µM	high plasm protein binding	≥ 500 µM	100%		
CC(=O)OCc1cn(-c2n[nH]c(C(F)(F)F)n2)nn1 [Compound 14d, (1-(5-(trifluoromethyl)-1H-1,2,4-triazol-3-yl)-1H-1,2,3-triazol-4-yl)methyl acetate]				≥ 500 µM	93.4%	high potential to block malaria transmission; also recorded: strong potential to block malaria transmission	non-cytotoxic; also recorded: no cytotoxicity
COc1cc(NC(C)CCCN)c2ncccc2c1 (stereo not drawn) [primaquine]			high plasm protein binding				
CC(=O)OCc1cn(-c2n[nH]c(C)n2)nn1 [Compound 13d, (1-(5-methyl-1H-1,2,4-triazol-3-yl)-1H-1,2,3-triazol-4-yl)methyl acetate]				≥ 500 µM	80%		non-cytotoxic; also recorded: no cytotoxicity
OC(c1cc(C(F)(F)F)nc2c(C(F)(F)F)cccc12)C1CCCCN1 (stereo not drawn) [mefloquine]			high plasm protein binding				
CCN(CC)CCCC(C)Nc1ccnc2cc(Cl)ccc12 (stereo not drawn) [chloroquine]			high plasm protein binding				
